# From ChEMBL document CHEMBL1275547, “KHM-1, a novel plasmid-mediated metallo-beta-lactamase from a Citrobacter freundii clinical isolate” (2008)
# How the values were obtained:
# [1] = test system: Citrobacter freundii; test: Antibacterial activity against Citrobacter freundii KHM243 clinical isolate by microdilution method; format: functional
# [2] = test system: Escherichia coli; test: Antibacterial activity against Escherichia coli JM109 harboring recombinant pKHM-1 by microdilution method; format: functional
# [3] = test system: Escherichia coli; test: Antibacterial activity against Escherichia coli JM109 by microdilution method; format: functional
# Method in brief: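 Microdilution β-lactam susceptibility in E. coli JM109, the host strain for recombinant plasmids such as the pHSG396-based blaKHM-1 clone.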
# [4] = test system: Escherichia coli; test: Antibacterial activity against Escherichia coli K-12 W1895 by microdilution method; format: functional
# Method in brief: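 Microdilution β-lactam MICs in E. coli K-12 W1895, the conjugation recipient. Transconjugants carrying the natural blaKHM-1 plasmid were selected on Penassay agar with rifampin (200 μg/ml) and moxalactam (16 μg/ml).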
# [5] = test system: Escherichia coli; test: Antibacterial activity against Escherichia coli K-12 W1895 transconjugant harboring pCF243 by microdilution method; format: functional
# [6] = test system: Escherichia coli; test: Antibacterial activity against Escherichia coli K-12 W1895 by microdilution method in presence of clavulanic acid; format: functional
# Method in brief: (§1)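 Broth microdilution MICs of β-lactams. Clavulanic acid was tested combined with ticarcillin at a fixed 15:1 ticarcillin:clavulanic acid ratio.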
# [7] = test system: Escherichia coli; test: Antibacterial activity against Escherichia coli JM109 by microdilution method in presence of clavulanic acid; format: functional
# Method in brief: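 Broth microdilution susceptibility of E. coli JM109, the host strain for pHSG396-based recombinant plasmids. Ticarcillin was tested with clavulanic acid at a fixed ticarcillin:clavulanic acid ratio of 15:1.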
# [8] = test system: Citrobacter freundii; test: Antibacterial activity against Citrobacter freundii KHM243 clinical isolate by microdilution method in presence of clavulanic acid; format: functional
# Method in brief: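 Broth microdilution MICs of β-lactams against the C. freundii KHM243 urinary isolate. Clavulanic acid was combined with ticarcillin at a fixed 15:1 ticarcillin-to-clavulanate ratio.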
# [9] = test system: Escherichia coli; test: Antibacterial activity against Escherichia coli K-12 W1895 transconjugant harboring pCF243 by microdilution method in presence of clavulanic acid; format: functional; method in brief: as §1
# [10] = test system: Escherichia coli; test: Antibacterial activity against Escherichia coli JM109 harboring recombinant pKHM-1 by microdilution method in presence of clavulanic acid; format: functional; method in brief: as §1
# [11] = test system: Escherichia coli; conditions: JM109;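 as to Kcat: Beta-lactamase KHM-1 expressed in Escherichia coli JM109 carrying recombinant pKHM-1, hydrolysis of substrate followed by UV-visible spectrophotometry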;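 as to Km: Beta-lactamase KHM-1 expressed in Escherichia coli JM109 carrying recombinant pKHM-1, hydrolysis of substrate followed by UV-visible spectrophotometry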
# [12] = test system: Escherichia coli; test: Ratio of Kcat to Km for Escherichia coli JM109 harboring recombinant pKHM-1 Beta-lactamase KHM-1 assessed as compound hydrolysis by UV-visible spectrophotometry
# Method in brief: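 KHM-1 was purified from E. coli JM109(pKHM-1) on HiTrap Q and Superdex 200 columns, with fractions tracked by 100 μM nitrocefin hydrolysis. Protein was measured by BCA. Hydrolysis was followed spectrophotometrically in 50 mM phosphate pH 7.0 at 25°C under initial-rate conditions. Km and kcat came from Lineweaver-Burk plots as means of three independent experiments, and kcat/Km was calculated from them.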
# [13] = test system: Escherichia coli; test: Antibacterial activity against Escherichia coli K-12 W1895 transconjugant harboring pCF243 by microdilution method in presence of Sulbactam; format: functional
# Method in brief: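 Broth microdilution MIC of ampicillin-sulbactam, combined at a 2:1 ampicillin:sulbactam ratio. The host is an E. coli K-12 W1895 transconjugant carrying the natural blaKHM-1 plasmid pCF243 from C. freundii KHM243, selected on Penassay broth agar with rifampin (200 μg/ml) and moxalactam.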
# [14] = test system: Escherichia coli; test: Antibacterial activity against Escherichia coli JM109 by microdilution method in presence of Sulbactam; format: functional
# Method in brief: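 Microdilution β-lactam susceptibility in E. coli JM109, the host for recombinant plasmids including the pHSG396 construct carrying blaKHM-1. Sulbactam was paired with ampicillin at a fixed 2:1 ampicillin-to-sulbactam ratio.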
# [15] = test system: Escherichia coli; test: Antibacterial activity against Escherichia coli JM109 harboring recombinant pKHM-1 by microdilution method in presence of Sulbactam; format: functional
# Method in brief: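 Broth microdilution MIC of ampicillin-sulbactam, combined at a 2:1 ampicillin:sulbactam ratio. The host is E. coli JM109 carrying pKHM-1, a recombinant pHSG396 clone of an EcoRI fragment of pCF243 bearing blaKHM-1, selected on agar with moxalactam (1 μg/ml).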
# [16] = test system: Escherichia coli; test: Antibacterial activity against Escherichia coli K-12 W1895 by microdilution method in presence of Sulbactam; format: functional
# Method in brief: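 β-Lactam susceptibility was measured by microdilution. Ampicillin was tested combined with sulbactam at a fixed 2:1 ampicillin:sulbactam ratio. The E. coli K-12 W1895 strain served as the recipient strain in the conjugation experiments.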
# [17] = test system: Citrobacter freundii; test: Antibacterial activity against Citrobacter freundii KHM243 clinical isolate by microdilution method in presence of Sulbactam; format: functional
# Method in brief: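 Broth microdilution susceptibility of C. freundii KHM243, a urinary isolate from a catheter-associated UTI patient (1997). Ampicillin was tested with sulbactam at a fixed ampicillin:sulbactam ratio of 2:1.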
SMILES,MIC [1],MIC [2],MIC [3],MIC [4],MIC [5],MIC [6],MIC [7],MIC [8],MIC [9],MIC [10],Km [11],kcat [11],kcat/Km [12],MIC [13],MIC [14],MIC [15],MIC [16],MIC [17]
CCN1CCN(C(=O)N[C@@H](C(=O)N[C@@H]2C(=O)N3[C@@H]2SC(C)(C)[C@@H]3C(=O)O)c2ccccc2)C(=O)C1=O [PIPERACILLIN],4 µg/mL,4 µg/mL,0.25 µg/mL,2 µg/mL,16 µg/mL,–,–,–,–,–,–,–,–,–,–,–,–,–
CO/N=C(\C(=O)N[C@@H]1C(=O)N2C(C(=O)[O-])=C(C[n+]3ccn4ncccc43)CS[C@H]12)c1nsc(N)n1 [CEFOZOPRAN],16 µg/mL,64 µg/mL,0.008 µg/mL,0.016 µg/mL,256 µg/mL,–,–,–,–,–,–,–,–,–,–,–,–,–
CC1(C)S[C@@H]2[C@H](NC(=O)[C@H](C(=O)O)c3ccsc3)C(=O)N2[C@H]1C(=O)O [TICARCILLIN],> 512 µg/mL,512 µg/mL,2 µg/mL,2 µg/mL,> 512 µg/mL,4 µg/mL,2 µg/mL,512 µg/mL,> 512 µg/mL,512 µg/mL,–,–,–,–,–,–,–,–
CO[C@@]1(NC(=O)Cc2cccs2)C(=O)N2C(C(=O)O)=C(COC(N)=O)CS[C@@H]21 [CEFOXITIN],512 µg/mL,> 512 µg/mL,8 µg/mL,8 µg/mL,> 512 µg/mL,–,–,–,–,–,81 µM,1180 s⁻¹,1.4 ×10⁷ /M/s,–,–,–,–,–
CC1(C)S[C@@H]2[C@H](NC(=O)[C@H](N)c3ccccc3)C(=O)N2[C@H]1C(=O)O [AMPICILLIN],256 µg/mL,16 µg/mL,1 µg/mL,8 µg/mL,64 µg/mL,–,–,–,–,–,978 µM,19 s⁻¹,1.9 ×10⁴ /M/s,64 µg/mL,0.5 µg/mL,16 µg/mL,1 µg/mL,64 µg/mL
CO[C@@]1(NC(=O)C2SC(=C(C(N)=O)C(=O)O)S2)C(=O)N2C(C(=O)O)=C(CSc3nnnn3C)CS[C@@H]21 (stereo partly specified) [CEFOTETAN],128 µg/mL,> 512 µg/mL,0.031 µg/mL,0.125 µg/mL,512 µg/mL,–,–,–,–,–,–,–,–,–,–,–,–,–
CO/N=C(\C(=O)N[C@@H]1C(=O)N2C(C(=O)[O-])=C(C[N+]3(C)CCCC3)CS[C@H]12)c1csc(N)n1,–,64 µg/mL,0.004 µg/mL,0.002 µg/mL,> 512 µg/mL,–,–,–,–,–,–,–,–,–,–,–,–,–
CO[C@@]1(NC(=O)CSCC#N)C(=O)N2C(C(=O)O)=C(CSc3nnnn3C)CS[C@@H]21 [CEFMETAZOLE],512 µg/mL,> 512 µg/mL,0.25 µg/mL,0.5 µg/mL,512 µg/mL,–,–,–,–,–,–,–,–,–,–,–,–,–
CO[C@@]1(NC(=O)CSC[C@@H](N)C(=O)O)C(=O)N2C(C(=O)O)=C(CSc3nnnn3C)CS[C@@H]21 [CEFMINOX],512 µg/mL,512 µg/mL,0.25 µg/mL,0.125 µg/mL,> 512 µg/mL,–,–,–,–,–,–,–,–,–,–,–,–,–
CO[C@@]1(NC(=O)C(C(=O)O)c2ccc(O)cc2)C(=O)N2C(C(=O)O)=C(CSc3nnnn3C)CO[C@@H]21 (stereo partly specified) [MOXALACTAM],256 µg/mL,> 512 µg/mL,0.031 µg/mL,0.063 µg/mL,> 512 µg/mL,–,–,–,–,–,71 µM,2790 s⁻¹,3.9 ×10⁷ /M/s,–,–,–,–,–
O=C(Cc1cccs1)N[C@@H]1C(=O)N2C(C(=O)[O-])=C(C[n+]3ccccc3)CS[C@H]12 [CEPHALORIDINE],512 µg/mL,64 µg/mL,1 µg/mL,2 µg/mL,128 µg/mL,–,–,–,–,–,4.4 µM,686 s⁻¹,1.6 ×10⁸ /M/s,–,–,–,–,–
